L major viab: Leishmania major promastigote growth inhibition. Leishmania major promastigotes, resazurin fluorescence viability. inhibition, % at 10 µM. 9% of 200,000 active; in the data active means inhibition above about 50%;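 further: promastigotes grown with compound for 44 hours at 28 °C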
Hep lipid drop: hepatic lipid droplet formation modulation; AML12 mouse hepatocytes, oleate lipid droplets, BODIPY imaging; inhibition, % at 6.5 µM; 0.4% of 240,000 active; AID 1656;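 active means lipid droplet intensity inhibited by at least 50%, with more than 500 cells counted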
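Assay system: AML12 hepatocytes (mouse); Probe or stimulus: oleic acid at 100 µM to induce lipid droplet formation; Dosing: compound at 6.5 µM only; Schedule: compound with oleate, overnight; Detection: fluorescence imaging, 20x objective, two fields per well; Measure: % inhibition of lipid droplet signal.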
Redox H2O2 prof: compounds producing H2O2 with reducing agent – biochemical, NIH compound library profiling, artefact control for MLSCN library redox annotation, primary screen; 0.03% of 200,000 active; AID 878; activation, % at 10 µM; DTT-dependent redox cycling H2O2, phenol red/HRP absorbance; 100% = 100 µM peroxide control, 0% = buffer;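 active means activation of at least 50% relative to the plate's high and low controls in the primary single-dose screen; inactive means activation below 50%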;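 further: compound incubated with DTT at 0.8 mM final as the reducing agent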
T cruzi inh: blocks replication of Trypanosoma cruzi; inhibition, % (concentration not given with the values); T. cruzi beta-gal in NIH3T3, luminescence, 90 h; 1.4% of 300,000 active;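 active means mean inhibition across valid replicates above about 55%, limit read from the data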;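 further: signal also drops with host cell toxicity which is not excluded here; 0% = plate median of DMSO wells and 100% = zero luminescence signal; higher percent means less beta-gal luminescence so fewer parasites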
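Incubation – ≥90 h infection period, 3 h prior cell attachment · System – NIH/3T3 fibroblasts plus reporter T. cruzi · Doses – compound pinned at 50 nL/well, DMSO · Read-out basis – percent inhibition of parasite-derived β-gal signal · Signal – luminescent β-galactosidase signal after 60 min lysis · Also added – 5000 T. cruzi trypomastigotes/well · Medium – Low-serum DMEM with 2% FBS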
MPTP block: blocks calcium-induced mitochondrial swelling; isolated mouse mitochondria, Ca2+ swelling absorbance, 30 min; 1.4% of 360,000 active; inhibition, % at 10 µM;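 active means inhibition of 50% or more, scaled per plate between neutral and stimulator controls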;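 further: 0% = DMSO wells given calcium and 100% = 1 mM EGTA wells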
An asterisk follows results filed as active. Many of the other results were omitted from the sample, so hits are more common in it than they were.

`C/C(=N\NC(=O)CNc1cccc(C)c1)c1ccc(Br)s1` gave L major viab 57*, Hep lipid drop 14, Redox H2O2 prof 0, T cruzi inh 7 and MPTP block 2.
`COC(=O)c1c(C)oc(C)c1S(=O)(=O)NC(c1ccccc1)c1ccccc1` gave Hep lipid drop -28, T cruzi inh 28 and MPTP block 0.
For O=C(O)c1ccc(N2C(=O)/C(=C/c3ccc(-c4ccc([N+](=O)[O-])cc4)o3)C=C2c2ccccc2)cc1 the results were L major viab 99*, Hep lipid drop 7, Redox H2O2 prof 1, T cruzi inh 4 and MPTP block 28.
`COc1ccc(OC)c(-c2cc(C(=O)Nc3c(C)nn(Cc4ccccc4Cl)c3C)no2)c1` gave L major viab 52*, Redox H2O2 prof 0, T cruzi inh 39 and MPTP block -2.
CCOC(=O)/C=C1\SCC(=O)N1CC(=O)NC(c1ccccc1)c1ccccc1 was read as L major viab 77*, Hep lipid drop 17, Redox H2O2 prof 0, T cruzi inh 5 and MPTP block 2.
`Cc1[nH]n(-c2ccccc2)c(=O)c1/C=N/Nc1nncc(-c2ccccc2)n1` gave L major viab 100*, Hep lipid drop -138, Redox H2O2 prof -3, T cruzi inh 70* and MPTP block 3.
O=c1[nH]c(CSc2nc3ccccc3[nH]2)nc2c1cnn2-c1ccccc1 was read as L major viab 69*, Hep lipid drop -3, Redox H2O2 prof 0, T cruzi inh -10 and MPTP block 4.
c1ccc(OCCn2c(-c3ccco3)nc3ccccc32)cc1 was read as L major viab 8, Redox H2O2 prof 0, T cruzi inh 7 and MPTP block 1.
For Cc1ccsc1CNC1C2CC3CC(C2)CC1C3 (stereo unspecified) the results were L major viab -2, Hep lipid drop 10, Redox H2O2 prof 0, T cruzi inh 10 and MPTP block 4.
Screening COc1cc(/C=C/C(=O)OCC(=O)N2CC3(C)CC2CC(C)(C)C3)ccc1O (stereo unspecified) returned L major viab 15, Hep lipid drop 5, Redox H2O2 prof 0, T cruzi inh 2 and MPTP block 0.
CN(CC(=O)Nc1ccc(F)cc1)C(=O)Cn1cnc2ccc([N+](=O)[O-])cc2c1=O was read as MPTP block 0.
For O=C(Nc1cccc2ccccc12)c1ccc([N+](=O)[O-])o1 the results were Hep lipid drop -20, T cruzi inh 3 and MPTP block 0.
Screening Cc1ccc(NNC(=O)C(=O)N2CCCCC2)cc1 returned L major viab 66*, Hep lipid drop 8, Redox H2O2 prof 0, T cruzi inh 43 and MPTP block 0.
`COC(=O)C1=C(N)OC2=C(C(=O)CC(C)(C)C2)C1c1cccnc1` (stereo unspecified) gave L major viab 50*, Redox H2O2 prof -1, T cruzi inh -8 and MPTP block -1.
For O=C(OCc1cccc(F)c1)c1cc2ccccc2cc1O the results were Hep lipid drop 7, T cruzi inh -1 and MPTP block 0.
`COc1ccc(N2CCc3c(C)nc4c(OC)cccc4c32)cc1` gave L major viab 100*, Hep lipid drop -11, Redox H2O2 prof -2, T cruzi inh 20 and MPTP block 18.
COc1cc(/C=N/NC(=O)CCN2CCN(Cc3ccccc3)CC2)cc(OC)c1OC was read as L major viab 52*, Hep lipid drop 4, Redox H2O2 prof 1, T cruzi inh 5 and MPTP block 1.
Screening O=[N+]([O-])c1ccccc1CNC1CCCCCC1 returned L major viab 83*, Hep lipid drop 2, Redox H2O2 prof 0, T cruzi inh -2 and MPTP block 0.
For COc1ccc(C(=O)C2CCN(C(=O)Nc3ccc(C)cc3)CC2)cc1 the results were Hep lipid drop 32, T cruzi inh 23 and MPTP block 0.
CC1CC(CCC(=O)NC(=S)Nc2ccc(S(N)(=O)=O)cc2)C(=O)O1 (stereo unspecified) was read as L major viab 10, Hep lipid drop -5, Redox H2O2 prof -2, T cruzi inh -4 and MPTP block 0.
Screening Cc1ccc(-c2cnc(SCC(=O)N3CCCc4ccccc43)n2C)cc1 returned L major viab -2, Redox H2O2 prof 1 and MPTP block 0.
For O=C(O)C1CCCN1c1ncccc1[N+](=O)[O-] (stereo unspecified) the results were L major viab -3, Hep lipid drop 16, Redox H2O2 prof -2, T cruzi inh -3 and MPTP block -1.

High-throughput results deposited in PubChem BioAssay by several laboratories.
